In ChEMBL document CHEMBL1122664, “Synthesis and evaluation of 19-aza- and 19-aminoandrostenedione analogues as potential aromatase inhibitors” (J Med Chem, 1984):
Where “and” joins values, the source holds several entries; their conditions need not be identical. Equal entries are not always repeated.

Assays:
Aromatase [1] = molecular target: T1, Aromatase (Homo sapiens, UniProt P11511); assay: Inhibition of 0.25 uM [1-3H]-androst-4-ene-3,17-dione binding to Cytochrome P450 19A1
T1 sequence (P11511 whole entry): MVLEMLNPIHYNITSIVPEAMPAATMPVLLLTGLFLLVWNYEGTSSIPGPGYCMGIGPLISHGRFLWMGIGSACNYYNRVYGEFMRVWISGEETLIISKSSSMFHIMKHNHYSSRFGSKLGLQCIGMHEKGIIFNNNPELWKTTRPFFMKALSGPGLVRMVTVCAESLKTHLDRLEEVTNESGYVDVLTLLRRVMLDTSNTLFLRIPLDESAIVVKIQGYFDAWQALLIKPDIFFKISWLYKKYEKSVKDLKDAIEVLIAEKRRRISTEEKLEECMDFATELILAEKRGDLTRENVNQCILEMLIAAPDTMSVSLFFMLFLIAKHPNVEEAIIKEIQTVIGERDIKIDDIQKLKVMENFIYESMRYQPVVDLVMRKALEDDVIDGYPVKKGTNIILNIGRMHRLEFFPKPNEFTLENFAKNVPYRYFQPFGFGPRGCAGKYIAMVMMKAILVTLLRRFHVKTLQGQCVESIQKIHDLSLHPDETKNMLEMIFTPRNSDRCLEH
Outline: (§1)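 Tritiated water release assay using lyophilized, twice-washed human term placental microsomes (0.1 mg protein) with [1-³H]androstenedione at 0.25 μM (5 × KM) and inhibitor at 0.25 or 1.25 μM. NADPH-generating system in 10 mM K phosphate with KCl, EDTA and DTT; 15 min at 25 °C. Stopped with CHCl₃; charcoal-treated aqueous ³H₂O counted. Triplicates; % inhibition versus concurrent controls.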

Aromatase [2] = molecular target: T1, Aromatase; assay: Inhibition of 1.25 uM [1-3H]-androst-4-ene-3,17-dione binding to Cytochrome P450 19A1; outline: as §1

Row | SMILES | Inhibition (Aromatase [1]) | Inhibition (Aromatase [2])
1 | C[C@]12CCC(=O)C=C1C[C@@H](Sc1ccc(N)cc1)[C@@H]1[C@@H]2CC[C@]2(C)C(=O)CC[C@@H]12 | 54.8% | 83.1%
2 | COC(=O)N[C@]12CCC(=O)C=C1CC[C@H]1[C@@H]3CCC(=O)[C@@]3(C)CC[C@@H]12 | < 2% | < 2%
3 | C[C@]12CC[C@H]3[C@@H](CCC4=CC(=O)CC[C@@]43CNC(=O)C(F)(F)F)[C@@H]1CCC2=O | 2.5% | 11.4%
4 | C[C@]12CC[C@H]3[C@@H](CCC4=CC(=O)CC[C@@]43/C=N\O)[C@@H]1CCC2=O | 8.6% | 4.1%
5 | CC(=O)NC[C@]12CCC(=O)C=C1CC[C@@H]1[C@@H]2CC[C@]2(C)C(=O)CC[C@@H]12 | < 2% | 13.2%
6 | C[C@]12CC[C@H]3[C@@H](CCC4=CC(=O)CC[C@@]43N)[C@@H]1CCC2=O | 9.4% and 6.9% | 19.2% and 10.9%
7 | C[C@]12CC[C@H]3[C@@H](CCC4=CC(=O)CC[C@@]43N=C=O)[C@@H]1CCC2=O | < 2% | < 2%
8 | C[C@]12CCC(=O)C(O)=C1CC[C@@H]1[C@@H]2CC[C@]2(C)C(=O)CC[C@@H]12 [FORMESTANE] | 50.1% | 81.6%
